Measured values: ChEMBL document CHEMBL4689842, “EUbOPEN Chemogenomics Library wave 1” (2021)

How the values were obtained:
Type in all cases: toxicity, cell-based
[1] = system: HEK-293T; test: Incucyte cell viability with HEK293T; conditions: human, 10 µM, compound concentration 10 uM; note: filed as whole numbers so only -1 and 0 and 1 occur
[2] = system: Fibroblast; test: Multiplex assay against human fibroblast
Summary of the method: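 Phenotypes for tubulin, mitochondrial mass and membrane permeability are expressed as per cents of healthy-nucleus cells. Cells were stained live at seeding with Hoechst33342, BioTracker Green Microtubule Cytoskeleton Dye, MitoTracker Red and Annexin V Alexa Fluor 680, then imaged after compound addition on a CQ1 microscope at 37°C and 5% CO2. Machine-learning gating in CellPathfinder separated Hoechst high-intensity objects from normal cells, divided normal cells by nuclear state (healthy, pyknosed, fragmented) and divided pyknosed cells into mitotic or apoptotic.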

[3] = system: U2OS; test: Incucyte cell viability with U2OS; conditions: human, 10 µM, compound concentration 10 uM; note: filed as whole numbers so only -1 and 0 and 1 occur
[4] = system: Fibroblast; test: Incucyte cell viability with human fibroblast; conditions: 10 µM, compound concentration 10 uM; note: filed as whole numbers so only -1 and 0 and 1 occur
[5] = 6 h, replicate number 1, timepoint 6 hours
[6] = 12 h, replicate number 1, timepoint 12 hours
[7] = 18 h, replicate number 1, timepoint 18 hours
[8] = 24 h, replicate number 1, timepoint 24 hours
[9] = 12 h, 1 µM, compound concentration 1 uM, replicate 1
[10] = 12 h, 1 µM, compound concentration 1 uM, replicate 2
[11] = 12 h, 10 µM, compound concentration 10 uM, replicate 1
[12] = 12 h, 10 µM, compound concentration 10 uM, replicate 2
[13] = 24 h, 1 µM, compound concentration 1 uM, replicate 1
[14] = 24 h, 1 µM, compound concentration 1 uM, replicate 2
[15] = 24 h, 10 µM, compound concentration 10 uM, replicate 1
[16] = 24 h, 10 µM, compound concentration 10 uM, replicate 2

CC[C@H](Nc1ncnc2[nH]cnc12)c1nc2cccc(F)c2c(=O)n1-c1ccccc1 [IDELALISIB]
Growth Rate [1, 5]: 0 | Growth Rate [1, 6]: 0 | Growth Rate [1, 7]: 0 | Growth Rate [1, 8]: 0 | Population Apoptotic (%) [2, 9]: 91% | Population Fragmented Nuclei (%) [2, 9]: 26% | Population Healthy Nuclei (%) [2, 9]: 56% | Population Hoechst High Intensity Objects (%) [2, 9]: 11% | Population Membrane Permeable-Phenotype (%) [2, 9]: 12% | Population Mitochondria Different-Phenotype (%) [2, 9]: 1% | Population Mitotic Cells (%) [2, 9]: 8% | Population Normal (%) [2, 9]: 88% | Population Pyknosed Nuclei (%) [2, 9]: 17% | Population Tubulin-Different-Phenotype (%) [2, 9]: 20% | Total Cell Count [2, 9]: 222 | Population Apoptotic (%) [2, 10]: 50% | Population Fragmented Nuclei (%) [2, 10]: 56% | Population Healthy Nuclei (%) [2, 10]: 34% | Population Hoechst High Intensity Objects (%) [2, 10]: 30% | Population Membrane Permeable-Phenotype (%) [2, 10]: 6% | Population Mitochondria Different-Phenotype (%) [2, 10]: 26% | Population Mitotic Cells (%) [2, 10]: 50% | Population Normal (%) [2, 10]: 69% | Population Pyknosed Nuclei (%) [2, 10]: 9% | Population Tubulin-Different-Phenotype (%) [2, 10]: 53% | Total Cell Count [2, 10]: 63 | Population Apoptotic (%) [2, 11]: 58% | Population Fragmented Nuclei (%) [2, 11]: 26% | Population Healthy Nuclei (%) [2, 11]: 59% | Population Hoechst High Intensity Objects (%) [2, 11]: 10% | Population Membrane Permeable-Phenotype (%) [2, 11]: 14% | Population Mitochondria Different-Phenotype (%) [2, 11]: 0% | Population Mitotic Cells (%) [2, 11]: 41% | Population Normal (%) [2, 11]: 89% | Population Pyknosed Nuclei (%) [2, 11]: 13% | Population Tubulin-Different-Phenotype (%) [2, 11]: 4% | Total Cell Count [2, 11]: 199 | Population Apoptotic (%) [2, 12]: 50% | Population Fragmented Nuclei (%) [2, 12]: 58% | Population Healthy Nuclei (%) [2, 12]: 33% | Population Hoechst High Intensity Objects (%) [2, 12]: 34% | Population Membrane Permeable-Phenotype (%) [2, 12]: 18% | Population Mitochondria Different-Phenotype (%) [2, 12]: 31% | Population Mitotic Cells (%) [2, 12]: 50% | Population Normal (%) [2, 12]: 65% | Population Pyknosed Nuclei (%) [2, 12]: 8% | Population Tubulin-Different-Phenotype (%) [2, 12]: 25% | Total Cell Count [2, 12]: 73 | Population Apoptotic (%) [2, 13]: 59% | Population Fragmented Nuclei (%) [2, 13]: 27% | Population Healthy Nuclei (%) [2, 13]: 54% | Population Hoechst High Intensity Objects (%) [2, 13]: 12% | Population Mitochondria Different-Phenotype (%) [2, 13]: 5% | Population Mitotic Cells (%) [2, 13]: 40% | Population Normal (%) [2, 13]: 87% | Population Pyknosed Nuclei (%) [2, 13]: 17% | Population Tubulin-Different-Phenotype (%) [2, 13]: 15% | Total Cell Count [2, 13]: 211 | Population Apoptotic (%) [2, 14]: 40% | Population Fragmented Nuclei (%) [2, 14]: 56% | Population Healthy Nuclei (%) [2, 14]: 30% | Population Hoechst High Intensity Objects (%) [2, 14]: 35% | Population Membrane Permeable-Phenotype (%) [2, 14]: 0% | Population Mitochondria Different-Phenotype (%) [2, 14]: 25% | Population Mitotic Cells (%) [2, 14]: 60% | Population Normal (%) [2, 14]: 65% | Population Pyknosed Nuclei (%) [2, 14]: 12% | Population Tubulin-Different-Phenotype (%) [2, 14]: 33% | Total Cell Count [2, 14]: 60 | Population Apoptotic (%) [2, 15]: 73% | Population Fragmented Nuclei (%) [2, 15]: 22% | Population Healthy Nuclei (%) [2, 15]: 59% | Population Hoechst High Intensity Objects (%) [2, 15]: 13% | Population Membrane Permeable-Phenotype (%) [2, 15]: 7% | Population Mitochondria Different-Phenotype (%) [2, 15]: 0% | Population Mitotic Cells (%) [2, 15]: 26% | Population Normal (%) [2, 15]: 86% | Population Pyknosed Nuclei (%) [2, 15]: 17% | Population Tubulin-Different-Phenotype (%) [2, 15]: 1% | Total Cell Count [2, 15]: 221 | Population Apoptotic (%) [2, 16]: 0% | Population Fragmented Nuclei (%) [2, 16]: 70% | Population Healthy Nuclei (%) [2, 16]: 25% | Population Hoechst High Intensity Objects (%) [2, 16]: 22% | Population Membrane Permeable-Phenotype (%) [2, 16]: 26% | Population Mitochondria Different-Phenotype (%) [2, 16]: 6% | Population Mitotic Cells (%) [2, 16]: 100% | Population Normal (%) [2, 16]: 77% | Population Pyknosed Nuclei (%) [2, 16]: 5% | Population Tubulin-Different-Phenotype (%) [2, 16]: 33% | Total Cell Count [2, 16]: 77 | Growth Rate ([3]; 0 h, replicate number 1, timepoint 0 hours): 0 | Growth Rate [3, 5]: 0 | Growth Rate [3, 6]: 1 | Growth Rate ([3]; 12 h, replicate number 2, timepoint 12 hours): 0 | Growth Rate [3, 7]: 0 | Growth Rate [3, 8]: 0 | Growth Rate [4, 5]: 0 | Growth Rate [4, 6]: 0 | Growth Rate [4, 7]: 0 | Growth Rate ([4]; 18 h, replicate number 2, timepoint 18 hours): 1 | Growth Rate [4, 8]: 1
